In brackets after ≈: the same amount, converted by molar mass. Activity calls are given as the source filed them. No cut-off for these calls is given here.
How the values were obtained:
[1] = system: Mycobacterium intracellulare; experiment: Antibacterial activity against Mycobacterium intracellulare ATCC 13950 assessed as inhibition of bacterial growth incubated upto 3 weeks hrs by resazurin dye based double-dilution method; type: functional; details: ATCC 13950, 504 h
Procedure, shortened: (§1)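 Double-dilution broth MIC. Media: M. smegmatis, Mueller-Hinton; M. abscessus, 7H9 + 0.05% Tween80 + 0.4% glycerol; mc²6230, 7H9 + 0.05% tyloxapol, 0.5% glycerol, 10% OADC, 0.2% casamino acids, 24 µg/mL pantothenate; other mycobacteria, 7H9 + 0.05% Tween80, 0.4% glycerol, 10% ADC. Inoculum from agar set to 0.5 McFarland, then diluted 1:100.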

[2] = system: Mycolicibacterium smegmatis; experiment: Synergistic antibacterial activity against Mycobacterium smegmatis mc2 155 assessed as fold reduction in MIC value at 8 ug/ml in presence of clarithromycin by checkerboard assay; type: functional; details: dose 8 µg/ml
[3] = system: Mycobacteroides abscessus; experiment: Antibacterial activity against Mycobacterium abscessus ATCC 19977 assessed as inhibition of bacterial growth incubated upto 3 weeks hrs by resazurin dye based double-dilution method; type: functional; details: ATCC 19977, 504 h; procedure, shortened: as §1
[4] = system: Mycolicibacterium smegmatis; experiment: Synergistic antibacterial activity against Mycobacterium smegmatis mc2 155 assessed as fold reduction in MIC value at 8 ug/ml in presence of spectinomycin by checkerboard assay; type: functional; details: dose 8 µg/ml
[5] = system: Mycobacterium tuberculosis; experiment: Antibacterial activity against Mycobacterium tuberculosis H37Ra ATCC NRS22 assessed as inhibition of bacterial growth incubated upto 3 weeks hrs by resazurin dye based double-dilution method; type: functional; details: H37Ra ATCC NRS22, 504 h; procedure, shortened: as §1
N-acetyltransferase Eis [6] = biological target: T1, N-acetyltransferase Eis (Mycobacterium tuberculosis (strain ATCC 25618 / H37Rv), UniProt P9WFK7); experiment: Competitive inhibition of Mycobacterium tuberculosis Eis assessed as reduction in Eis-mediated kanamycin acetylation preincubated for 10 mins followed by substrate addition and measured for 2 to 5 mins using acetyl-CoA as substrate in presence of kanamycin by Lineweaver-Burk plot analysis
T1 sequence (P9WFK7 whole entry): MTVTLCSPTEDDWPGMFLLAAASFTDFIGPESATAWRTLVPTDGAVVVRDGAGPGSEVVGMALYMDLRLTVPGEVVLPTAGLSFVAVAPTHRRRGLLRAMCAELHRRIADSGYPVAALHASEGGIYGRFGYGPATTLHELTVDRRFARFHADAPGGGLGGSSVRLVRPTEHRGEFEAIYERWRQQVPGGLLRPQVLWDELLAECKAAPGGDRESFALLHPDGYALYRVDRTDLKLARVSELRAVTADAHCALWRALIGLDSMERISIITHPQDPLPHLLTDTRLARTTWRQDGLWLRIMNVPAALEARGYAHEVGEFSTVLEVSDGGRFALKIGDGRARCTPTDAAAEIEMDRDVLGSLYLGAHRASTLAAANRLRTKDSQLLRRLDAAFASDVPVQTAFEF
Procedure, shortened: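 Same DTNB-coupled Eis acetylation assay used for IC50, run as Michaelis-Menten kinetics with inhibitor at 0-1 μM. Vmax and Km from these fits used to determine mode of inhibition. Quadruplicate.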

[7] = system: Mycolicibacterium smegmatis; experiment: Antibacterial activity against Mycobacterium smegmatis mc2 155 assessed as inhibition of bacterial growth incubated upto 3 weeks hrs by resazurin dye based double-dilution method; type: functional; details: mc2 155, 504 h; procedure, shortened: as §1
N-acetyltransferase Eis [8] = biological target: T1, N-acetyltransferase Eis; experiment: Inhibition of Mycobacterium tuberculosis Eis assessed as Eis-mediated kanamycin acetylation preincubated for 10 mins followed by substrate addition and measured for 2 to 5 mins using acetyl-CoA as substrate in presence of kanamycin by UV-Vis spectroscopy analysis
Procedure, shortened: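 Recombinant Eis (1 µM) mixed with KAN (400 µM) in 50 mM Tris-HCl pH 8.0 and preincubated 10 min with 5-fold serially diluted inhibitor (10% DMSO in buffer). Reaction started with AcCoA and DTNB (2 mM each, as added). Absorbance read every 30 s for 20 min. Initial rates (first 2-5 min) fitted to Hill plot for IC50. At least triplicate.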

Mycobacterium avium [9] = experiment: Antibacterial activity against Mycobacterium avium ATCC 25921 assessed as inhibition of bacterial growth incubated upto 3 weeks hrs by resazurin dye based double-dilution method; type: functional; details: ATCC 25921, 504 h; procedure, shortened: as §1
[10] = system: Mycobacterium tuberculosis; experiment: Potentiation of kanamycin-induced antibacterial activity against Mycobacterium tuberculosis H37Rv assessed as kanamycin MIC incubated for 1 day followed by kanamycin addition for 6 days and by Alamar blue assay; type: functional; details: 168 h, time 7 day
Procedure, shortened: (§2)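 Mtb in 7H9 + 10% ADC, 0.05% Tween 80, 0.4% glycerol at 37 °C. Inoculum adjusted to OD600 0.2, diluted 1:25. Cells preincubated 24 h at 37 °C with compound (100 µL of 200 µM solution). KAN then added: H37Rv at 2.5 and 1.25 µg/mL; K204 at 10, 5, 2.5, 1.25 µg/mL. Incubated 6 days, AlamarBlue added, colour read at 24 and 48 h. MIC = lowest KAN with no colour change. At least twice in duplicate.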

[11] = system: Mycobacterium tuberculosis; experiment: Potentiation of kanamycin-induced antibacterial activity against Mycobacterium tuberculosis K204 assessed as kanamycin MIC incubated for 1 day followed by kanamycin addition for 6 days and by Alamar blue assay; type: functional; details: K204, 168 h, time 7 day; procedure, shortened: as §2
[12] = Metabolic stability in mouse liver microsomes at 2 to 4 uM incubated for 30 mins by LC-MS/MS analysis; type: ADME, Microsome; details: dose 2-4 µM, read-out: Stability
[13] = Metabolic stability in human liver microsomes at 2 to 4 uM incubated for 30 mins by LC-MS/MS analysis; type: ADME, Microsome; details: dose 2-4 µM, read-out: Stability
Mycobacterium avium [14] = experiment: Antibacterial activity against Mycobacterium avium ATCC 25921 in presence of spectinomycin by checkerboard assay; type: functional, organism-based
Procedure, shortened: (§3)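 Checkerboard in 96-well plates. Antibiotic two-fold serially diluted along columns, haloperidol derivative two-fold along rows. Bacteria prepared as for the MIC determination. MICs alone and in combination used to calculate FICI. At least duplicate independent trials.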

[15] = system: Mycobacteroides abscessus; experiment: Synergistic antibacterial activity against Mycobacterium abscessus ATCC 19977 in presence of clarithromycin by checkerboard assay; type: functional, organism-based; procedure, shortened: as §3
[16] = system: Mycobacterium intracellulare; experiment: Antibacterial activity against Mycobacterium intracellulare ATCC 13950 in presence of clarithromycin by checkerboard assay; type: functional, organism-based; procedure, shortened: as §3
[17] = system: Mycobacterium intracellulare; experiment: Antibacterial activity against Mycobacterium intracellulare ATCC 13950 in presence of spectinomycin by checkerboard assay; type: functional, organism-based; procedure, shortened: as §3
[18] = system: Mycobacteroides abscessus; experiment: Synergistic antibacterial activity against Mycobacterium abscessus ATCC 19977 assessed as reduction in bacterial growth presence of spectinomycin by checkerboard assay; type: functional, organism-based; procedure, shortened: as §3
Mycobacterium avium [19] = experiment: Antibacterial activity against Mycobacterium avium ATCC 25921 in presence of clarithromycin by checkerboard assay; type: functional, organism-based; procedure, shortened: as §3
[20] = system: Mycobacterium intracellulare; experiment: Antibacterial activity against Mycobacterium intracellulare ATCC 13950 in presence of clofazimine by checkerboard assay; type: functional, organism-based; procedure, shortened: as §3
[21] = system: Mycobacteroides abscessus; experiment: Synergistic antibacterial activity against Mycobacterium abscessus ATCC 19977 in presence of clofazimine by checkerboard assay; type: functional, organism-based; procedure, shortened: as §3
[22] = system: Mycobacterium tuberculosis; experiment: Synergistic antibacterial activity against Mycobacterium tuberculosis H37Ra ATCC NRS22 in presence of spectinomycin by checkerboard assay; type: functional, organism-based; procedure, shortened: as §3
[23] = system: Mycolicibacterium smegmatis; experiment: Synergistic antibacterial activity against Mycobacterium smegmatis mc2 155 assessed as fold reduction in MIC value at 8 ug/ml in presence of clofazimine by checkerboard assay; type: functional, organism-based; details: dose 8.0 µg/ml
Mycobacterium avium [24] = experiment: Antibacterial activity against Mycobacterium avium ATCC 25921 in presence of clofazimine by checkerboard assay; type: functional, organism-based; procedure, shortened: as §3
[25] = system: Mycobacterium tuberculosis; experiment: Antibacterial activity against Mycobacterium tuberculosis H37Rv assessed as inhibition of bacterial growth at 100 uM incubated for 24 hrs by Alamar blue assay; type: functional, organism-based
[26] = system: Mycobacterium tuberculosis; experiment: Antibacterial activity against Mycobacterium tuberculosis K204 assessed as inhibition of bacterial growth at 100 uM incubated for 24 hrs by Alamar blue assay; type: functional, organism-based
Escherichia coli = experiment: Antibacterial activity against Escherichia coli MC1061 assessed as inhibition of bacterial growth incubated upto 3 weeks hrs by resazurin dye based double-dilution method; type: functional, organism-based
A549 = experiment: Cytotoxicity against human A549 cells assessed as reduction in cell viability at 25 uM incubated for 24 hrs by resazurin assay; type: toxicity, cell-based; details: a549, 24 h
Procedure, shortened: (§4)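 Resazurin viability assay in DMEM + 10% FBS, 1% penicillin/streptomycin, 37 °C, 5% CO₂. Seeding: HEK-293 and J774A.1 at 1×10^4 cells/mL, A549 at 5×10^3 cells/mL. After 24 h, compounds added (0.78-200 μM, 0.5% DMSO final). Resazurin added 24 h later, read after 6 h. 1% Triton X as positive control. Quadruplicate.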

J774.A1 = experiment: Cytotoxicity against mouse J774.A1 cells assessed as reduction in cell viability at 25 uM incubated for 24 hrs by resazurin assay; type: toxicity, cell-based; details: j774.a1, 24 h; procedure, shortened: as §4
HEK293 = experiment: Cytotoxicity against human HEK293 cells assessed as reduction in cell viability at 25 uM incubated for 24 hrs by resazurin assay; type: toxicity, cell-based; details: hek293, 24 h; procedure, shortened: as §4

Compound | MIC [1] | fold change (FC) [2] | MIC [3] | fold change (FC) [4] | MIC [5] | MIC [7] | IC50 (N-acetyltransferase Eis [8]) | MIC (Mycobacterium avium [9]) | MIC [10] | MIC [11] | remaining at 0.5 h [12] | remaining at 0.5 h [13] | also measured
O=C(CCCN1CCC(O)(c2ccc(Br)cc2)CC1)c1ccc(F)cc1 [BROMPERIDOL] | 62.5 µM (≈ 26.3 µg/mL) | 4 | > 62.5 µM | 16 | > 62.5 µM | > 62.5 µM | 0.52 µM | 62.5 µM (≈ 26.3 µg/mL) | ≤ 1.25 µg/mL | 5 µg/mL |  |  | Ki (N-acetyltransferase Eis [6]): 0.24 µM
CC(C)(C)c1ccc(C(=O)CCCN2CCC(O)(c3ccc(F)cc3)CC2)cc1 | 31.3 µM (≈ 12.4 µg/mL) | 4 | > 62.5 µM | 16 | 15.6 µM (≈ 6.2 µg/mL) | 62.5 µM (≈ 24.8 µg/mL) | 200 µM | 31.3 µM (≈ 12.4 µg/mL) |  |  | 48% | 50% | 
O=C(CCCN1CCC(O)(c2ccc(F)cc2)CC1)c1ccc(Cl)cc1 | > 62.5 µM | 4 | > 62.5 µM | 16 | > 62.5 µM | > 62.5 µM | 2.6 µM | > 62.5 µM | ≤ 1.25 µg/mL | 10 µg/mL |  |  | Activity (Mycobacterium avium [14]): Active; Activity [15]: Active; Activity [16]: Active; Activity [17]: Active; Activity [18]: Active; Activity (Mycobacterium avium [19]): Active; Activity [20]: Active; Activity [21]: Active; Activity [22]: Active; Activity [23]: Active; Activity (Mycobacterium avium [24]): Active
CC(C)(C)c1ccc(C(=O)CCCN2CCC(O)(c3ccc(Cl)cc3)CC2)cc1 | 7.8 µM (≈ 3.23 µg/mL) | 4 | > 62.5 µM | 16 | 3.9 µM (≈ 1.61 µg/mL) | 15.6 µM (≈ 6.46 µg/mL) | > 200 µM | 7.8 µM (≈ 3.23 µg/mL) |  |  | 68% | 60% | inhibition [25]: Active; inhibition [26]: Active; inhibition (Escherichia coli): Active; Activity (A549): Toxic; Activity (J774.A1): Toxic; Activity (HEK293): Toxic
O=C(CCCN1CC=C(c2ccc(Cl)cc2)CC1)c1ccc(F)cc1 | 15.6 µM (≈ 5.58 µg/mL) |  | > 62.5 µM |  | 7.8 µM (≈ 2.79 µg/mL) | > 62.5 µM | 0.56 µM | 31.3 µM (≈ 11.2 µg/mL) |  |  | 90% | 30% | 
O=C(CCCN1CCC(O)(c2ccc(Br)cc2)CC1)c1ccc(Cl)cc1 | 62.5 µM (≈ 27.3 µg/mL) | 4 | > 62.5 µM | 16 | 7.8 µM (≈ 3.41 µg/mL) | 31.3 µM (≈ 13.7 µg/mL) | 1.1 µM | > 62.5 µM | ≤ 1.25 µg/mL | 10 µg/mL | 83% | 36% | Activity (Mycobacterium avium [14]): Active; Activity [16]: Active; Activity [17]: Active; Activity [18]: Active; Activity (Mycobacterium avium [19]): Active; Activity [20]: Active; Activity [21]: Active; Activity [22]: Active; Activity [23]: Active; Activity (Mycobacterium avium [24]): Active
O=C(CCCN1CCC(O)(c2ccc(F)cc2)CC1)c1ccc(F)cc1 | > 62.5 µM | 4 | > 62.5 µM | 16 | > 62.5 µM | > 62.5 µM | 0.76 µM | > 62.5 µM | ≤ 1.25 µg/mL | 5 µg/mL |  |  | Ki (N-acetyltransferase Eis [6]): 0.91 µM

Source: ChEMBL document CHEMBL5107950, “Structure-based design of haloperidol analogues as inhibitors of acetyltransferase Eis from Mycobacterium tuberculosis to overcome kanamycin resistance” (RSC Med Chem, 2021)
